High-throughput results deposited in PubChem by several laboratories.
STAT1 act = STAT1 signaling activation; activation (% of control), % at 5.5 µM; NIH 3T3 STAT1-luciferase reporter, IFN-gamma, luminescence; 100% = IFN-gamma alone, no compound; AID 932; actives 2.6% (n = 200,000);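 active = activation above the screen-wide mean activation plus 3 SD, cut at about 130% in these data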;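 also: raw ratio to IFN-gamma control signal so 100% means no change and 0% no light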
STAT1 inh = STAT1 signaling inhibition. AID 920. NIH 3T3 STAT1-luciferase reporter, IFN-gamma, luminescence. inhibition, % at 5.5 µM. actives 0.35% (n = 200,000);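 active = inhibition above a set limit, the mean inhibition across all tested compounds plus 3 SD, cut at about 34% in these data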;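 also: 0% = IFN-gamma with DMSO and 100% = IFN-gamma with 300 µM nifuroxazide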
NF-kB expr up = compounds increasing NF-kB expression in human neuronal cells | NF-kB reporter expression; active compounds read high | fold change at 12.5 µM | actives 1.6% (n = 190,000) | AID 1239; in the data active = fold change above about 3.3
STAT3 blocker = inhibitors of IL-6 induced STAT3 signaling. U3A cells, IL-6 STAT3-luciferase reporter, luminescence; host cell line lacks STAT1. inhibition, % at 5.5 µM. actives 0.89% (n = 190,000). AID 862;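 active = inhibition above the mean inhibition across all screened compounds plus 3 SD, cut at about 44% in these data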;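 also: 0% = DMSO only wells and 100% = 100 µM nifuroxazide control wells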
APP 5'UTR act = APP 5'UTR luciferase reporter activation | SH-SY5Y APP 5'UTR luciferase reporter, luminescence; zero percent = DMSO vehicle wells | activation, % at 2 µM | actives 1% (n = 190,000);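 active = activation above a set limit, based on mean plus 3 SD of controls, cut at about 140% in these data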
STAT3 act = activators of IL-6 induced STAT3 signaling; actives 0.91% (n = 190,000); U3A cells, IL-6 STAT3-luciferase reporter, luminescence; 100% = signal with IL-6 EC80 alone; activation (% of control), % at 5.6 µM; AID 871;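 active = activation above the screen-wide mean of compound activation plus 3 SD, cut at about 130% in these data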;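 also: 0% = background luminescence of wells with medium and substrate only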
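system = STAT3-luciferase reporter U3A cells | reagent = IL-6 stimulus at 33 ng/mL final | timing = 1 h compound pre-exposure, 6 h IL-6 stimulation, 37 °C | measured by = luminescence | evaluation = % activation versus median of IL-6-stimulated wells | control set = IL-6-only wells as 100% reference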
Numbers without * were called inactive; · = not tested or not shown. Only some compounds are listed: those with a hit (about 5.1% of all), similar ones and a draw of the others.

SMILES	STAT1 act	STAT1 inh	NF-kB expr up	STAT3 blocker	APP 5'UTR act	STAT3 act
O=S(=O)(Cc1nc2ccccc2s1)c1ccccc1	138*	-42	2.2	-12	73	115
CC(C)c1ccc(C(=O)NC2=NCCS2)cc1	145*	-52	1.1	34	167*	72
Cc1cccc(-c2nnc(SCc3ccccc3)o2)c1	117	-18	2.2	8	45	96
Cc1ccc2nc(-c3sc4nc(C)cc(C)c4c3N)[nH]c2c1	131*	-34	2.8	-44	170*	140*
Cn1c(Sc2nc3ccccc3n2C)nc2ccccc21	92	9	1.1	-15	16	115
CCCCn1c(N)c(NCC(C)C)c(=O)[nH]c1=O	108	-9	1	-4	-2	100
CCC(NC(=O)Nc1nnc(C(F)(F)F)s1)(C(F)(F)F)C(F)(F)F	44	61*	0.7	99*	2	21
O=S(=O)(NCC1CCCO1)c1ccc(S(=O)(=O)N(Cc2ccc(F)cc2)Cc2ccco2)cc1 (configuration not stated)	92	10	1.5	1	-20	97
CS(=O)(=O)N1CCC(Oc2ccccc2C(=O)NC(C2CC2)C2CC2)CC1	105	-8	1.2	-2	-7	108
CC(C)C(NS(=O)(=O)c1ccccc1)C(=O)OCc1cc([N+](=O)[O-])cc2c1OCOC2 (configuration not stated)	98	2	0.75	-1	15	100
Cc1ccc(N=Cc2sc(O)c3ccccc23)c(C)c1	147*	-53	1.3	13	12	92
CCSc1nnc(NC(=O)c2ccc3ccccc3n2)s1	142*	-45	3	-25	103	125
CCCS(=O)(=O)c1c(S(=O)(=O)CCC)c2ccc(C(N)=O)cn2c1C(=O)c1ccc(OC)cc1	108	-8	1.1	13	17	96
Cc1cc([N+](=O)[O-])nn1CCCC(=O)Nc1cc(Cl)ccc1Cl	94	6	1.1	14	-1	91
Cc1cnc(NC(=O)c2ccco2)s1	139*	-43	2.8	-5	45	111
CC(=O)N1N=C(c2ccco2)CC1c1ccc(C)cc1 (configuration not stated)	93	8	1.1	8	-16	94
C/C=C/c1ccc(OCCCCN2CC(C)CC(C)C2)c(OC)c1 (configuration not stated)	97	0	1.1	-6	2	109
O=C(c1ccc(COc2ccccc2Br)cc1)N1CCCCCC1	105	-7	0.91	14	3	93
COCC(=O)NNS(=O)(=O)c1ccccc1[N+](=O)[O-]	98	3	1.1	12	-13	88
Cc1cc2nc3c(=O)n(C4CCCCC4)c(=O)[nH]c3nc2cc1N	116	-18	1.5	-2	44	103
CN(C)S(=O)(=O)Oc1ccc(C(=O)Nc2cccc(Cl)c2)cc1	143*	-48	2.3	3	123	104
Cn1c(-c2ccc(Br)o2)nc2ccccc21	140*	-44	4.5*	11	135	92
Cc1nn2cc(-c3ccc(Cl)cc3)cnc2c1Cl	140*	-45	3.4*	9	155*	94
Cc1cccc(-n2ncc3c(NCc4cccs4)ncnc32)c1	131*	-34	2.2	2	76	102
CN1CCN(/N=C/c2ccc(Br)cc2)CC1	129*	-32	2	3	28	100
SMILES	STAT1 act	STAT1 inh	NF-kB expr up	STAT3 blocker	APP 5'UTR act	STAT3 act
C(=N\Nc1nc2ccccc2[nH]1)/c1c[nH]c2ccccc12	130*	-33	3.3	-15	52	112
COc1cc(NC(=O)c2ccccc2)cc(OC)c1	113	-15	3.4*	7	137*	99
O=C1c2ccccc2C(=O)C1c1ccncc1	127	-29	3.8*	36	95	70
Cc1ccccc1C(=O)NNC(=O)c1ccoc1C	96	5	1.3	0	9	101
Cc1ccc(CNC(=O)CNC(=O)c2c(C)nn(C)c2Cl)cc1	97	3	0.94	4	-2	99
Cc1ccc(C(=O)N/C(=C/c2ccco2)C(=O)NCCc2c[nH]c3ccccc23)cc1	102	-2	0.8	-17	·	115
CNc1nc(N(C)C)nc(N(C)C)n1	94	6	1.3	-39	5	136*
O=[N+]([O-])c1cccc(-c2ccc(C(=S)N3CCOCC3)o2)c1	143*	-45	4.8*	-11	162*	112
